# Published values from different studies.
# Lines come from different studies, so protocols differ.
# Target: Phosphatidylinositol 4-phosphate 3-kinase C2 domain-containing subunit alpha (PIK3C2A, Homo sapiens, UniProt O00443)
# Mode: inhibitor
SMILES,test,setting,endpoint,value
Cc1cnc(NC2CCOCC2)nc1-n1cnc(C(=O)NC(CN)c2cc(F)cc(Cl)c2)c1 (stereo not drawn),"enzyme activity, radiometric",1 µM,remaining activity,100%
CC(C)CCn1c(SCC(=O)Nc2ccccc2C(F)(F)F)nc2nccnc2c1=O,enzyme activity,10 µM,inhibition,84%
Cc1ccc(C(=O)NCc2ccsc2)cc1C#Cc1cn(C(C)C)c2ncnc(N)c12,enzyme activity,1 µM,activity vs control,98%
Cc1cc(NC(=O)c2cccc3cc(-c4cccc5[nH]nc(N)c45)ccc23)ccc1F,enzyme activity,0.1 µM,activity vs control,108%
O=C(CSc1nc2nccnc2c(=O)n1CCc1ccccc1)Nc1ccccc1,enzyme activity,10 µM,inhibition,93%
COc1cc(Cl)c(C(=O)N[C@@H](CN[C@H]2CC[C@@H](N)CC2)Cc2ccc(C#N)cc2)cc1-c1ccc(CN[C@H](C)c2ccc(C)cc2)o1,enzyme activity,1 µM,remaining activity,93%
Cc1ccc(NC(=O)c2ccc(C)c(C(F)(F)F)c2)cc1C#Cc1nn(C2CCC(O)CC2)c2ncnc(N)c12 (stereo not drawn),cell-free assay,10 µM,remaining signal,92%
CN1CC(Oc2cnc(C#N)cc2-c2ccn3nc(NC(=O)C4CC4)cc3c2)C1,enzyme activity,1 µM,inhibition,-4%
C=CC(=O)Nc1cc(Nc2nccc(Nc3cc(Cl)c(F)cc3C(C)(C)O)n2)c(OC)cc1N1CC[C@@H](N(C)C)C1,enzyme activity,1 µM,inhibition,-2%
